Laboratory results taken from ChEMBL document CHEMBL1148166, “30-, 31-, and 32-hydroxybullatacinones: bioactive terminally hydroxylated annonaceous acetogenins from Annona bullata” (J Nat Prod, 1993).
In brackets after ≈: the same amount, converted by molar mass.

What was measured:
[1] = test system: MCF7; experiment: Cytotoxicity against human MCF7 cells; assay type: functional; settings: for EC50: Homo sapiens, MCF7, read-out: ED50 (the source's name)
[2] = test system: HT-29; experiment: Cytotoxicity against human HT-29 cells; assay type: functional
[3] = test system: A549; experiment: Cytotoxicity against human A549 cells; assay type: functional; settings: for EC50: Homo sapiens, A549, read-out: ED50 (the source's name)
[4] = (§1) Toxicity in brine shrimp; assay type: organism-based; settings: artemia, in vivo
In short: (§2)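 Lethality read-out in brine shrimp larvae (BST), used routinely to screen extracts, fractions and isolated compounds.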

[5] = test system: Artemia; experiment: as §1; assay type: organism-based; settings: in vivo; in short: as §2

Compound | EC50 [1] [µg/mL] | ED50 [2] | EC50 [3] [µg/mL] | LC50 [4] [µg/mL] | LC50 [5] [×10⁻² ug/ml] | ED50 [3] | ED50 [1] [×10⁻⁴ ug/ml]
CCCCCCCCCC[C@H](O)[C@H]1CC[C@H]([C@H]2CC[C@H]([C@H](O)CCCCCCCCCCC3CC(CC(C)=O)C(=O)O3)O2)O1 (mixture of isomers) | 12.2 | 1.19 ×10⁻⁶ ug/ml | 0.00218 | 0.0054 | – | – | –
CCC(O)CCCCCCC[C@H](O)[C@H]1CC[C@H]([C@H]2CC[C@H]([C@H](O)CCCCCCCCCCC3CC(CC(C)=O)C(=O)O3)O2)O1 (mixture of isomers) | 0.161 | <1 ×10⁻¹² ug/ml | 0.00125 | – | 4.67 | – | –
COc1cccc2c1C(=O)c1c(O)c3c(c(O)c1C2=O)C[C@@](O)(C(=O)CO)C[C@@H]3O[C@H]1C[C@H](N)[C@H](O)[C@H](C)O1 [DOXORUBICIN] | 0.00202 (≈ 3.72 nM) | 3.32 ×10⁻⁴ ug/ml | – | – | – | 1.98 ×10⁻⁴ ug/ml | –
CCCC(O)CCCCCC[C@H](O)[C@H]1CC[C@H]([C@H]2CC[C@H]([C@H](O)CCCCCCCCCCC3CC(CC(C)=O)C(=O)O3)O2)O1 (mixture of isomers) | – | 1.09 ×10⁻¹² ug/ml | – | 0.158 | – | 3.29 ×10⁻¹¹ ug/ml | 7.63
CCCCC(O)CCCCC[C@H](O)[C@H]1CC[C@H]([C@H]2CC[C@H]([C@H](O)CCCCCCCCCCC3CC(CC(C)=O)C(=O)O3)O2)O1 (mixture of isomers) | 0.105 | <1 ×10⁻¹² ug/ml | – | – | 4.05 | 1.66 ×10⁻⁹ ug/ml | –
